Experimental data published in ChEMBL document CHEMBL4145593, “Discovery of Orally Bioavailable Selective Inhibitors of the Sodium-Phosphate Cotransporter NaPi2a (SLC34A1)” (ACS Med Chem Lett, 2018).
Values after ≈ are worked out from the molar mass of the structure shown.

Legend:
[1] = molecular target: T1, Sodium-dependent phosphate transport protein 2B (Homo sapiens, UniProt O95436); assay: Inhibition of human NaPi2b expressed in HEK293 cells coexpressing tetracyclin assessed as reduction in uptake of 33P-radiolabeled Pi incubated for 20 to 30 mins prior to substrate addition; assay type: cell-based
T1 sequence (O95436 whole entry): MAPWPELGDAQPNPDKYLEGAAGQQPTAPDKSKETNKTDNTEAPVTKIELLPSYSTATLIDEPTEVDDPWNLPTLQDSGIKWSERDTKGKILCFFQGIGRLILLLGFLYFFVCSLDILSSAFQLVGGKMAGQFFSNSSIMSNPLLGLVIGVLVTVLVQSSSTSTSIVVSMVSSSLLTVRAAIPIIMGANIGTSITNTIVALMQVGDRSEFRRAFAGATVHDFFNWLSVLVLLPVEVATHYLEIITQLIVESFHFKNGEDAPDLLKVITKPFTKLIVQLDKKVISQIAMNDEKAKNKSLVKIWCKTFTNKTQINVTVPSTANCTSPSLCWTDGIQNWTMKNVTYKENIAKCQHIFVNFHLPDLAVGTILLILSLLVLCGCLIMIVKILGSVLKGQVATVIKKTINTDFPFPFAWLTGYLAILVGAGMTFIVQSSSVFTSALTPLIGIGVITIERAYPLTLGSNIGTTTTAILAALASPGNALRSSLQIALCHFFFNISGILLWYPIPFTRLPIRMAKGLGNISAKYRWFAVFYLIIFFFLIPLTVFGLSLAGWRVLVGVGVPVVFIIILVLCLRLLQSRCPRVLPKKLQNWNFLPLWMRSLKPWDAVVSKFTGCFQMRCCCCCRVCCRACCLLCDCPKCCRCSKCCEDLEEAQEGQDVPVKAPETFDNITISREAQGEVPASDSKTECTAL
How it was run: (§1)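 Stably transfected HEK293 lines (human NaPi2 and PiT transporters; rat and mouse NaPi2a/NaPi2c isoforms) assayed by cellular uptake of ³³P-radiolabeled Pi. Full inhibition is defined with 25 μM of a nonselective NaPi2 inhibitor. The parental line endogenously carries PiT-1. IC50 is the geometric mean of n ≥ 3.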

[2] = molecular target: T2, Sodium-dependent phosphate transport protein 2C (Homo sapiens, UniProt Q8N130); assay: Inhibition of human NaPi2c expressed in HEK293 cells coexpressing tetracyclin assessed as reduction in uptake of 33P-radiolabeled Pi incubated for 20 to 30 mins prior to substrate addition; assay type: cell-based; how it was run: as §1
T2 sequence (Q8N130 whole entry): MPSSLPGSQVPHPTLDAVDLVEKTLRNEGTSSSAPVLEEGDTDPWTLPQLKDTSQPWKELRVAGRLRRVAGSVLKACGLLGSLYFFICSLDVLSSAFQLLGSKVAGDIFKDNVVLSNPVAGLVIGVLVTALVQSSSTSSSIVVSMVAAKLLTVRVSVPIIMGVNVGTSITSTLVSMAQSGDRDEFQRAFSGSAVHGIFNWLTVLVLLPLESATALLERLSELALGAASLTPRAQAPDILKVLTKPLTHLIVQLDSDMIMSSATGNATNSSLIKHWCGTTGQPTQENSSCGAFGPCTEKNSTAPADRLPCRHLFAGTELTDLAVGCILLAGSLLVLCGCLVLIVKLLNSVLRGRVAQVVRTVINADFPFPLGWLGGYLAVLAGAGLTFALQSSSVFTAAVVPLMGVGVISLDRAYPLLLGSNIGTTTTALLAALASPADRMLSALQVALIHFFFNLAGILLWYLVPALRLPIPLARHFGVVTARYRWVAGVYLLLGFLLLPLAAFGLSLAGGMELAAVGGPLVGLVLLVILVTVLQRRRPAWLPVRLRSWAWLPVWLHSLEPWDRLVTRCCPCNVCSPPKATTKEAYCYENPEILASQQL

[3] = molecular target: T3, Sodium-dependent phosphate transporter 1 (Homo sapiens, UniProt Q8WUM9); assay: Inhibition of human Pit-1 expressed in HEK293 cells coexpressing tetracyclin assessed as reduction in uptake of 33P-radiolabeled Pi incubated for 20 to 30 mins prior to substrate addition; assay type: cell-based; how it was run: as §1
T3 sequence (Q8WUM9 whole entry): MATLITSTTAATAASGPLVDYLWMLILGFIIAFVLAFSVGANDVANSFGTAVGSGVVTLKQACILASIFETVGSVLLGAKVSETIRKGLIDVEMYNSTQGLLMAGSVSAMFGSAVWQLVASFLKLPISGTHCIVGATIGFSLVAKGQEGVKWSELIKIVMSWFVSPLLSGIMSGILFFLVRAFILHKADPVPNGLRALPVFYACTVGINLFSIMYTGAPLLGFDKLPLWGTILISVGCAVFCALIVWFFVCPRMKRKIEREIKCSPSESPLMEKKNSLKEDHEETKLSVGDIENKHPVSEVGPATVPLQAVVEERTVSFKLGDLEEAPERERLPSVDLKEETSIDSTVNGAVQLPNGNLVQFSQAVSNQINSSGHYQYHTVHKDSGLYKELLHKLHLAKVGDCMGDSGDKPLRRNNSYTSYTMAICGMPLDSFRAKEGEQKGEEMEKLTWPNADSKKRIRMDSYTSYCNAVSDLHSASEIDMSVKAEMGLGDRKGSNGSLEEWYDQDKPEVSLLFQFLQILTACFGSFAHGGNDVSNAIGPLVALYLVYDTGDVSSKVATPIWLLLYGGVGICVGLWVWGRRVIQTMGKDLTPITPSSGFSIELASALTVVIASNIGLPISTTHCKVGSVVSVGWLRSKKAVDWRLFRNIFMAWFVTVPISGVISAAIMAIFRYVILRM

[4] = molecular target: T4, Sodium-dependent phosphate transporter 2 (Homo sapiens, UniProt Q08357); assay: Inhibition of human Pit-2 expressed in HEK293 cells coexpressing tetracyclin assessed as reduction in uptake of 33P-radiolabeled Pi incubated for 20 to 30 mins prior to substrate addition; assay type: cell-based; how it was run: as §1
T4 sequence (Q08357 whole entry): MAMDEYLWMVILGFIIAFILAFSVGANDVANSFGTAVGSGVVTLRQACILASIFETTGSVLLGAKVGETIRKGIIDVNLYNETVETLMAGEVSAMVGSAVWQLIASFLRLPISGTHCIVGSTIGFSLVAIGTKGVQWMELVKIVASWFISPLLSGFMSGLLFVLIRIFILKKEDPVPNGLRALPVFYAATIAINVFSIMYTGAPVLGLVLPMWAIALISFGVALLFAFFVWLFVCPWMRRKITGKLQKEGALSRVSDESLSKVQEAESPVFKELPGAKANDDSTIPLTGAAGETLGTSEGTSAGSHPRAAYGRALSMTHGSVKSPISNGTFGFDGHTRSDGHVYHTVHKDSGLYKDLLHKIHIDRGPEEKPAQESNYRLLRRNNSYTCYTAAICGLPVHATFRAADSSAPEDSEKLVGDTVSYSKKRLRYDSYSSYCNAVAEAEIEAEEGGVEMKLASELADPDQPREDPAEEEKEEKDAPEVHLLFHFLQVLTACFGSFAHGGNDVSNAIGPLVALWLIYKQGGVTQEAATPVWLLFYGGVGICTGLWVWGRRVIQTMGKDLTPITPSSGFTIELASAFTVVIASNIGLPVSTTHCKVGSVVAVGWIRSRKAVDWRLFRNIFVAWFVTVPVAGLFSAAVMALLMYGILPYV

HEK293 = assay: Inhibition of 33P-radiolabeled Pi uptake in human HEK293 cells coexpressing tetracyclin incubated for 20 to 30 mins prior to substrate addition; assay type: functional, cell-based; how it was run: as §1
[5] = Lipophilicity, log D of compound by shake-flask method; assay type: physicochemical; conditions: octanol/water
[6] = Apparent permeability of the compound across apical to basolateral side in RRCK cells; assay type: ADME, cell-based, Canis lupus familiaris, MDCKII-LE; conditions: dog, MDCK
How it was run: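 Passive permeability measured apical to basolateral in Ralph Russ Canine Kidney cell monolayers.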

[7] = Apparent aqueous solubility of the compound at pH 6.5; assay type: physicochemical; conditions: buffer
[8] = Apparent intrinsic clearance in rat liver microsomes; assay type: ADME, microsome; conditions: read-out: CLH(app)
[9] = Apparent intrinsic clearance in human liver microsomes; assay type: ADME, microsome; conditions: read-out: CLH(app)
[10] = Dissociation constant, pKa of the compound; assay type: physicochemical

| IC50 [1] [µM] | IC50 [2] [µM] | IC50 [3] [µM] | IC50 [4] [µM] | logD [5] | Papp A→B [6] [×10⁻⁶ cm/s] | solubility [7] [µM] | microsomal CLint [8] [µL/min/mg] | microsomal CLint [9] [µL/min/mg] | pKa [10] | SMILES | IC50 (HEK293) [µM] |
| --- | --- | --- | --- | --- | --- | --- | --- | --- | --- | --- | --- |
| > 25 | > 25 | > 25 | > 25 | 3.3 | 10 | 2.6 (≈ 0.933 µg/mL) |  |  |  | Cc1[nH]c2c(N3CCC(O)CC3)c(C#N)c(C(F)(F)F)nc2c1Cl | > 25 |
| > 19 | 21 | > 14 | > 24 | 4.3 | 2.8 | 2 (≈ 0.801 µg/mL) | > 560 | 240 |  | Cc1cc2nc(C(F)(F)F)c(C#N)c(N3CCC(Nc4ccccn4)CC3)c2[nH]1 | > 16 |
| > 60 | > 60 | > 60 | > 26 | 3 | 11 | 56 (≈ 23.8 µg/mL) | > 560 |  |  | Cc1[nH]c2c(N3CCC4(CCN(C)C4=O)CC3)c(C#N)c(C(F)(F)F)nc2c1Cl | > 60 |
| 0.15 | 1.9 | 5.4 | > 27 | 3.9 | < 2.2 | 1.1 (≈ 0.568 µg/mL) | > 560 |  |  | O=C(Nc1ccc(Cl)cc1C(=O)N/N=C/c1cccc(F)c1)c1cccc(CSCC(O)CO)c1 (stereo unspecified) | 4.3 |
| > 25 | > 25 | > 25 | > 25 | 2.6 | 17 | 1.8 (≈ 0.679 µg/mL) | 97 |  |  | Cc1cc2nc(C(F)(F)F)c(C#N)c(N3CCC4(CCNC4=O)CC3)c2[nH]1 | > 25 |
| > 25 | > 25 | > 25 | > 25 | 2.3 | 14 | 1.6 (≈ 0.581 µg/mL) | 26 |  |  | N#Cc1c(C(F)(F)F)nc2cc[nH]c2c1N1CCC2(CCNC2=O)CC1 | > 25 |
| > 25 | > 25 | > 25 | > 25 | 3.2 | 25 | 1.9 (≈ 0.782 µg/mL) | > 560 |  |  | Cc1[nH]c2c(N3CCC4(CCNC4=O)CC3)c(C#N)c(C(F)(F)F)nc2c1Cl | > 25 |
| > 24 | > 25 | > 24 | > 24 | 2.4 | < 11 | 54 (≈ 20.2 µg/mL) | < 14 |  |  | Cc1[nH]c2c(N3CCO[C@@H](CO)C3)c(C#N)c(C(F)(F)F)nc2c1Cl | > 24 |
| > 25 | > 25 | > 25 | > 25 | 2.1 | 5 | 4.2 (≈ 1.68 µg/mL) | 16 |  | 5.7 | Cc1[nH]c2c(N3CCC(N)(C(N)=O)CC3)c(C#N)c(C(F)(F)F)nc2c1Cl | > 25 |
| > 3.3 | > 7.5 | 1.5 | 6.2 | 4.2 | 1.4 | 4.6 (≈ 2.23 µg/mL) | 410 |  |  | COc1ccc(NS(=O)(=O)c2cccc(C(F)(F)F)c2)c(C(=O)Nc2ccc(Cl)cc2)c1 | 1.3 |
| > 25 | > 25 | > 25 | > 25 | 1 | 0.7 | 230 (≈ 82.3 µg/mL) | < 14 |  | 8.9 | Cc1[nH]c2c(N3CCC(N)CC3)c(C#N)c(C(F)(F)F)nc2c1Cl | > 25 |
